Tests used:
Digitaria sanguinalis = assay: Post-emergence herbicidal activity against Digitaria sanguinalis (hairy crabgrass) assessed as growth inhibition at emulsified concentrate of 150 g/ai ha after 15 days by greenhouse test; type: functional
How it was run: (§1)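 About 20 seeds sown 1–3 cm deep, grown at 15–30 °C and 50% RH. Monocot seedlings sprayed postemergence at the one-leaf stage with a 100 g/L emulsifiable concentrate (DMF/Tween-80) diluted in water, 150 g ai/ha. Untreated and solvent controls included. Visual rating at 15 days, three replicates.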

Rumex acetosa [1] = assay: Post-emergence herbicidal activity against Rumex acetosa assessed as growth inhibition at emulsified concentrate of 150 g/ai ha after 15 days by greenhouse test; type: functional
Poa annua = assay: Post-emergence herbicidal activity against Poa annua assessed as growth inhibition at emulsified concentrate of 150 g/ai ha after 15 days by greenhouse test; type: functional; how it was run: as §1
Cyperus iria [2] = assay: Post-emergence herbicidal activity against Cyperus iria assessed as growth inhibition at emulsified concentrate of 150 g/ai ha after 15 days by greenhouse test; type: functional
Polygonum humifusum [3] = assay: Post-emergence herbicidal activity against Polygonum humifusum assessed as growth inhibition at emulsified concentrate of 150 g/ai ha after 15 days by greenhouse test; type: functional
Amaranthus retroflexus [4] = assay: Post-emergence herbicidal activity against Amaranthus retroflexus assessed as growth inhibition at emulsified concentrate of 37.5 g/ai ha after 15 days by greenhouse test; type: functional
How it was run: (§2)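 Compounds were made up as 100 g/L emulsifiable concentrates in DMF with Tween-80, then diluted in water. About 20 seeds were sown 1-3 cm deep in pots and grown in a greenhouse at 15-30 °C and 50% relative humidity. Sprays were applied postemergence at the two-leaf stage. Untreated and DMF + Tween-80 solvent controls were included. Injury was scored visually 15 days after treatment, with three replicates per treatment.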

Echinochloa crus-galli = assay: Post-emergence herbicidal activity against Echinochloa crus-galli (barnyard grass) assessed as growth inhibition at emulsified concentrate of 150 g/ai ha after 15 days by greenhouse test; type: functional; how it was run: as §1
Eclipta prostrata [5] = assay: Post-emergence herbicidal activity against Eclipta prostrata assessed as growth inhibition at emulsified concentrate of 75 g/ai ha after 15 days by greenhouse test; type: functional; how it was run: as §2
Cyperus iria [6] = assay: Post-emergence herbicidal activity against Cyperus iria assessed as growth inhibition at emulsified concentrate of 37.5 g/ai ha after 15 days by greenhouse test; type: functional
Polygonum humifusum [7] = assay: Post-emergence herbicidal activity against Polygonum humifusum assessed as growth inhibition at emulsified concentrate of 37.5 g/ai ha after 15 days by greenhouse test; type: functional
[8] = biological target: T1, Protoporphyrinogen oxidase (Homo sapiens, UniProt P50336); assay: Inhibition of Homo sapiens (human) recombinant protoporphyrinogen oxidase expressed in Escherichia coli JM109 assessed as oxidation of protoporphyrinogen IX substrate by fluorescence assay
T1 sequence (P50336 whole entry): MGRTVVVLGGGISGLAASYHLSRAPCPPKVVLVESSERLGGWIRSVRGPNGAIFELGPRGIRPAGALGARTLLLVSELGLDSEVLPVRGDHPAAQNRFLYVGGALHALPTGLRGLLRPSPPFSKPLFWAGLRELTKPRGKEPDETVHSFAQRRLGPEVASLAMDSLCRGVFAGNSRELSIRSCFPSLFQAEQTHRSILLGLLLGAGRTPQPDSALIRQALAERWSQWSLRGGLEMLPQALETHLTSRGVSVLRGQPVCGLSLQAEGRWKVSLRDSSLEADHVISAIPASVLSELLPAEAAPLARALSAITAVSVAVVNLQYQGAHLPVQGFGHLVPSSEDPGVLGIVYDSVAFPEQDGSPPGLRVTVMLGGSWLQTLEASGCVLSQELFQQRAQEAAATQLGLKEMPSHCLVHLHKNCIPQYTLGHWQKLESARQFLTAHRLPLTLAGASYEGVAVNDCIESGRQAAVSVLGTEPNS

Brassica juncea [9] = assay: Post-emergence herbicidal activity against Brassica juncea assessed as growth inhibition at emulsified concentrate of 150 g/ai ha after 15 days by greenhouse test; type: functional
How it was run: (§3)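 About 20 seeds sown 1–3 cm deep, grown at 15–30 °C and 50% RH. Dicot seedlings sprayed postemergence at the two-leaf stage with a 100 g/L emulsifiable concentrate (DMF/Tween-80) diluted in water, 150 g ai/ha. Untreated and solvent controls included. Visual rating at 15 days, three replicates.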

Amaranthus retroflexus [10] = assay: Post-emergence herbicidal activity against Amaranthus retroflexus assessed as growth inhibition at emulsified concentrate of 75 g/ai ha after 15 days by greenhouse test; type: functional; how it was run: as §2
Amaranthus retroflexus [11] = assay: Post-emergence herbicidal activity against Amaranthus retroflexus assessed as growth inhibition at emulsified concentrate of 150 g/ai ha after 15 days by greenhouse test; type: functional; how it was run: as §3
Rumex acetosa [12] = assay: Post-emergence herbicidal activity against Rumex acetosa assessed as growth inhibition at emulsified concentrate of 75 g/ai ha after 15 days by greenhouse test; type: functional
Eclipta prostrata [13] = assay: Post-emergence herbicidal activity against Eclipta prostrata assessed as growth inhibition at emulsified concentrate of 37.5 g/ai ha after 15 days by greenhouse test; type: functional; how it was run: as §2
Brassica juncea [14] = assay: Post-emergence herbicidal activity against Brassica juncea assessed as growth inhibition at emulsified concentrate of 37.5 g/ai ha after 15 days by greenhouse test; type: functional; how it was run: as §2
Polygonum humifusum [15] = assay: Post-emergence herbicidal activity against Polygonum humifusum assessed as growth inhibition at emulsified concentrate of 75 g/ai ha after 15 days by greenhouse test; type: functional
Abutilon theophrasti [16] = assay: Post-emergence herbicidal activity against Abutilon theophrasti (velvetleaf) assessed as growth inhibition at emulsified concentrate of 150 g/ai ha after 15 days by greenhouse test; type: functional
Rumex acetosa [17] = assay: Post-emergence herbicidal activity against Rumex acetosa assessed as growth inhibition at emulsified concentrate of 37.5 g/ai ha after 15 days by greenhouse test; type: functional
Cyperus iria [18] = assay: Post-emergence herbicidal activity against Cyperus iria assessed as growth inhibition at emulsified concentrate of 75 g/ai ha after 15 days by greenhouse test; type: functional
Abutilon theophrasti [19] = assay: Post-emergence herbicidal activity against Abutilon theophrasti (velvetleaf) assessed as growth inhibition at emulsified concentrate of 37.5 g/ai ha after 15 days by greenhouse test; type: functional
Brassica juncea [20] = assay: Post-emergence herbicidal activity against Brassica juncea assessed as growth inhibition at emulsified concentrate of 75 g/ai ha after 15 days by greenhouse test; type: functional; how it was run: as §2
Abutilon theophrasti [21] = assay: Post-emergence herbicidal activity against Abutilon theophrasti (velvetleaf) assessed as growth inhibition at emulsified concentrate of 75 g/ai ha after 15 days by greenhouse test; type: functional
Eclipta prostrata [22] = assay: Post-emergence herbicidal activity against Eclipta prostrata assessed as growth inhibition at emulsified concentrate of 150 g/ai ha after 15 days by greenhouse test; type: functional; how it was run: as §3

SMILES: CCOC(=O)CSc1nc2cc(-n3nc(C(C)(C)C)oc3=O)c(F)cc2s1
- inhibition (INH) (Digitaria sanguinalis): 0%
- inhibition (INH) (Rumex acetosa [1]): 70%
- inhibition (INH) (Poa annua): 0%
- inhibition (INH) (Cyperus iria [2]): 70%
- inhibition (INH) (Polygonum humifusum [3]): 80%
- inhibition (INH) (Amaranthus retroflexus [4]): 50%
- inhibition (INH) (Echinochloa crus-galli): 0%
- inhibition (INH) (Eclipta prostrata [5]): 0%
- inhibition (INH) (Cyperus iria [6]): 60%
- inhibition (INH) (Polygonum humifusum [7]): 70%
- Ki [8]: 1580 nM
- inhibition (INH) (Brassica juncea [9]): 50%
- inhibition (INH) (Amaranthus retroflexus [10]): 50%
- inhibition (INH) (Amaranthus retroflexus [11]): 90%
- inhibition (INH) (Rumex acetosa [12]): 50%
- inhibition (INH) (Eclipta prostrata [13]): 0%
- inhibition (INH) (Brassica juncea [14]): 0%
- inhibition (INH) (Polygonum humifusum [15]): 70%
- inhibition (INH) (Abutilon theophrasti [16]): 0%
- inhibition (INH) (Rumex acetosa [17]): 50%
- inhibition (INH) (Cyperus iria [18]): 70%
- inhibition (INH) (Abutilon theophrasti [19]): 0%
- inhibition (INH) (Brassica juncea [20]): 50%
- inhibition (INH) (Abutilon theophrasti [21]): 0%
- inhibition (INH) (Eclipta prostrata [22]): 50%

SMILES: CCOC(=O)CCCSc1nc2cc(-n3nc(C(C)(C)C)oc3=O)c(F)cc2s1
- inhibition (INH) (Digitaria sanguinalis): 0%
- inhibition (INH) (Rumex acetosa [1]): 70%
- inhibition (INH) (Poa annua): 0%
- inhibition (INH) (Cyperus iria [2]): 70%
- inhibition (INH) (Polygonum humifusum [3]): 80%
- inhibition (INH) (Amaranthus retroflexus [4]): 60%
- inhibition (INH) (Echinochloa crus-galli): 0%
- inhibition (INH) (Eclipta prostrata [5]): 60%
- inhibition (INH) (Cyperus iria [6]): 60%
- inhibition (INH) (Polygonum humifusum [7]): 50%
- Ki [8]: 700 nM
- inhibition (INH) (Brassica juncea [9]): 50%
- inhibition (INH) (Amaranthus retroflexus [10]): 80%
- inhibition (INH) (Amaranthus retroflexus [11]): 90%
- inhibition (INH) (Rumex acetosa [12]): 60%
- inhibition (INH) (Eclipta prostrata [13]): 50%
- inhibition (INH) (Brassica juncea [14]): 50%
- inhibition (INH) (Polygonum humifusum [15]): 80%
- inhibition (INH) (Abutilon theophrasti [16]): 50%
- inhibition (INH) (Rumex acetosa [17]): 50%
- inhibition (INH) (Cyperus iria [18]): 60%
- inhibition (INH) (Abutilon theophrasti [19]): 0%
- inhibition (INH) (Brassica juncea [20]): 50%
- inhibition (INH) (Abutilon theophrasti [21]): 0%
- inhibition (INH) (Eclipta prostrata [22]): 70%

SMILES: CCOC(=O)C(C)Sc1nc2cc(-n3nc(C(C)(C)C)oc3=O)c(Cl)cc2s1 (stereo not given)
- inhibition (INH) (Digitaria sanguinalis): 0%
- inhibition (INH) (Rumex acetosa [1]): 60%
- inhibition (INH) (Poa annua): 0%
- inhibition (INH) (Cyperus iria [2]): 70%
- inhibition (INH) (Polygonum humifusum [3]): 70%
- inhibition (INH) (Amaranthus retroflexus [4]): 60%
- inhibition (INH) (Echinochloa crus-galli): 0%
- inhibition (INH) (Eclipta prostrata [5]): 40%
- inhibition (INH) (Cyperus iria [6]): 60%
- inhibition (INH) (Polygonum humifusum [7]): 40%
- Ki [8]: 1690 nM
- inhibition (INH) (Brassica juncea [9]): 50%
- inhibition (INH) (Amaranthus retroflexus [10]): 100%
- inhibition (INH) (Amaranthus retroflexus [11]): 100%
- inhibition (INH) (Rumex acetosa [12]): 30%
- inhibition (INH) (Eclipta prostrata [13]): 0%
- inhibition (INH) (Brassica juncea [14]): 0%
- inhibition (INH) (Polygonum humifusum [15]): 60%
- inhibition (INH) (Abutilon theophrasti [16]): 0%
- inhibition (INH) (Rumex acetosa [17]): 0%
- inhibition (INH) (Cyperus iria [18]): 60%
- inhibition (INH) (Abutilon theophrasti [19]): 0%
- inhibition (INH) (Brassica juncea [20]): 0%
- inhibition (INH) (Abutilon theophrasti [21]): 0%
- inhibition (INH) (Eclipta prostrata [22]): 70%

SMILES: CCOC(=O)CCSc1nc2cc(-n3nc(C(C)(C)C)oc3=O)c(Cl)cc2s1
- inhibition (INH) (Digitaria sanguinalis): 0%
- inhibition (INH) (Rumex acetosa [1]): 70%
- inhibition (INH) (Poa annua): 0%
- inhibition (INH) (Cyperus iria [2]): 60%
- inhibition (INH) (Polygonum humifusum [3]): 70%
- inhibition (INH) (Amaranthus retroflexus [4]): 50%
- inhibition (INH) (Echinochloa crus-galli): 0%
- inhibition (INH) (Eclipta prostrata [5]): 60%
- inhibition (INH) (Cyperus iria [6]): 40%
- inhibition (INH) (Polygonum humifusum [7]): 70%
- Ki [8]: 250 nM
- inhibition (INH) (Brassica juncea [9]): 70%
- inhibition (INH) (Amaranthus retroflexus [10]): 60%
- inhibition (INH) (Amaranthus retroflexus [11]): 80%
- inhibition (INH) (Rumex acetosa [12]): 70%
- inhibition (INH) (Eclipta prostrata [13]): 50%
- inhibition (INH) (Brassica juncea [14]): 60%
- inhibition (INH) (Polygonum humifusum [15]): 70%
- inhibition (INH) (Abutilon theophrasti [16]): 0%
- inhibition (INH) (Rumex acetosa [17]): 60%
- inhibition (INH) (Cyperus iria [18]): 50%
- inhibition (INH) (Abutilon theophrasti [19]): 0%
- inhibition (INH) (Brassica juncea [20]): 60%
- inhibition (INH) (Abutilon theophrasti [21]): 0%
- inhibition (INH) (Eclipta prostrata [22]): 60%

SMILES: COC(=O)CSc1nc2cc(-n3nc(C(C)(C)C)oc3=O)c(Br)cc2s1
- inhibition (INH) (Digitaria sanguinalis): 0%
- inhibition (INH) (Rumex acetosa [1]): 60%
- inhibition (INH) (Poa annua): 0%
- inhibition (INH) (Cyperus iria [2]): 50%
- inhibition (INH) (Polygonum humifusum [3]): 70%
- inhibition (INH) (Amaranthus retroflexus [4]): 50%
- inhibition (INH) (Echinochloa crus-galli): 0%
- inhibition (INH) (Eclipta prostrata [5]): 0%
- inhibition (INH) (Cyperus iria [6]): 40%
- inhibition (INH) (Polygonum humifusum [7]): 60%
- Ki [8]: 7460 nM
- inhibition (INH) (Brassica juncea [9]): 0%
- inhibition (INH) (Amaranthus retroflexus [10]): 60%
- inhibition (INH) (Amaranthus retroflexus [11]): 80%
- inhibition (INH) (Rumex acetosa [12]): 50%
- inhibition (INH) (Eclipta prostrata [13]): 0%
- inhibition (INH) (Brassica juncea [14]): 0%
- inhibition (INH) (Polygonum humifusum [15]): 70%
- inhibition (INH) (Abutilon theophrasti [16]): 0%
- inhibition (INH) (Rumex acetosa [17]): 40%
- inhibition (INH) (Cyperus iria [18]): 40%
- inhibition (INH) (Abutilon theophrasti [19]): 0%
- inhibition (INH) (Brassica juncea [20]): 0%
- inhibition (INH) (Abutilon theophrasti [21]): 0%
- inhibition (INH) (Eclipta prostrata [22]): 0%

Source: ChEMBL document CHEMBL3045650, “Design, synthesis, and 3D-QSAR analysis of novel 1,3,4-oxadiazol-2(3H)-ones as protoporphyrinogen oxidase inhibitors” (J Agric Food Chem, 2010)
